# From PubChem BioAssay
# Hits are enriched below; roughly 5.1% of the tested compounds scored in any of these assays.
# APP 5'UTR act – activators of APP 5'UTR luciferase reporter, primary screen, SH-SY5Y cells; hit rate 1% among 190,000; SH-SY5Y APP 5'UTR luciferase reporter, luminescence; zero percent = DMSO vehicle wells; activation, % at 2 µM;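 active = activation above a set limit, based on mean plus 3 SD of controls, cut at about 140% in these data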
# STAT3 act – IL-6 driven STAT3 reporter potentiators, primary screen, U3A cells, luciferase, luminescence, MLSCN library. IL-6 STAT3-luciferase reporter; 100% = signal with IL-6 EC80 alone. activation (% of control), % at 5.6 µM. hit rate 0.91% among 190,000. AID 871, 2007;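 active = activation above the screen-wide mean of compound activation plus 3 SD, cut at about 130% in these data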;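 note: 0% = background luminescence of wells with medium and substrate only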
#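 System – human U3A cells carrying STAT3-luciferase construct · Probe or stimulus – Interleukin-6, 33 ng/mL · Schedule – compound 1 h, then IL-6 6 h at 37 °C · Signal – luminescence from STAT3-driven luciferase reporter · Evaluation – percent of IL-6-only median luminescence · Benchmarks – IL-6-only high control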
# STAT1 activator – STAT1 signaling activators, primary screen, cell-based, HTS, luciferase reporter. NIH 3T3 STAT1-luciferase reporter, IFN-gamma, luminescence; 100% = IFN-gamma alone, no compound. activation (% of control), % at 5.5 µM. hit rate 2.6% among 200,000. AID 932, 2007;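 active = activation above the screen-wide mean activation plus 3 SD, cut at about 130% in these data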;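 note: raw ratio to IFN-gamma control signal so 100% means no change and 0% no light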
# NF-kB expr up – activators of NF-kB expression in neurons, primary screen, cell-based, HTS. human neuronal cells, NF-kB reporter expression; stronger effect = higher value. fold change at 12.5 µM. hit rate 1.6% among 190,000. AID 1239, 2008; in the data active = fold change above about 3.3
# STAT1 inh – STAT1 signaling inhibitors, primary screen, cell-based, HTS, luciferase reporter; NIH 3T3 STAT1-luciferase reporter, IFN-gamma, luminescence; inhibition, % at 5.5 µM; hit rate 0.35% among 200,000;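 active = inhibition above a set limit, the mean inhibition across all tested compounds plus 3 SD, cut at about 34% in these data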;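 note: 0% = IFN-gamma with DMSO and 100% = IFN-gamma with 300 µM nifuroxazide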
# STAT3 blocker – IL-6 driven STAT3 reporter inhibitors, primary screen, U3A cells, luciferase, luminescence, MLSCN library | IL-6 STAT3-luciferase reporter; host cell line lacks STAT1 | inhibition, % at 5.5 µM | hit rate 0.89% among 190,000;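 active = inhibition above the mean inhibition across all screened compounds plus 3 SD, cut at about 44% in these data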;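 note: 0% = DMSO only wells and 100% = 100 µM nifuroxazide control wells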
# * marks the source's active call; other numbers are inactive results; x = not tested or not shown.
SMILES,APP 5'UTR act,STAT3 act,STAT1 activator,NF-kB expr up,STAT1 inh,STAT3 blocker
CCC(=O)Nc1ccccc1C(=O)OCC(=O)c1ccccc1,75.8,95.9,137.5*,2.17,-41.0,10.9
N=C1N(/N=C/c2ccccc2)C(=Nc2ccccc2)C(=S)N1c1ccccc1,20.1,98.4,132.0*,2.27,-38.7,5.1
Cc1cccc(C)c1NC(=O)COC(=O)CCC(=O)c1cccs1,-6.8,107.5,102.9,1.05,-3.4,-0.8
O=C(CNC(=O)c1ccccc1)OCc1nc2ccccc2s1,55.0,135.9*,138.7*,0.67,-43.3,-40.5
COc1ccc(Cl)cc1N(CC(=O)NC(C(C)C)C(C)C)S(C)(=O)=O,14.6,107.0,95.5,0.98,5.0,-4.0
CCOC(=O)c1cnn(-c2ccc(C(F)(F)F)cn2)c1N,28.2,108.5,144.7*,2.63,-48.7,-6.4
Cc1cc(C(=O)CSc2nncn2C)c(C)n1-c1ccccc1,122.1,72.3,96.0,4.2*,4.2,36.9
Nc1ccc(C#Cc2ccccc2)cc1,7.1,89.3,130.4*,1.49,-33.8,22.4
Cc1ccc(NC(=S)NCCc2ccccc2)nc1,28.8,116.1,136.5*,1.77,-41.7,-10.9
C=CCNc1nc(Nc2ccc(OC)cc2OC)nc(OCC)n1,9.8,97.6,99.7,0.19,0.3,5.7
Nc1nc(Nc2ccc(Cl)cc2Cl)nc(C(F)(F)F)n1,-0.5,109.2,140.2*,1.9,-43.6,-8.5
Cc1cc(Cl)ccc1Nc1ncccc1C(N)=O,41.3,105.2,130.2*,2.06,-34.4,-3.3
COc1ccc(C(=O)/C=C/c2cn(CN3CCN(C)CC3)c3ccccc23)cc1,52.2,86.7,112.6,6.45*,-13.6,19.9
Cc1cc(C(=O)OCc2nc3ccccc3s2)c(C)o1,37.8,96.6,132.4*,2.02,-36.2,11.6
O=C(NCc1ccccc1)c1noc2c1CCCCC2,65.9,113.0,130.1*,1.85,-32.8,-12.3
CC(/C=C/c1ccccc1)=N/NC(=O)c1cccc(Br)c1,-18.0,100.6,103.8,0.96,-5.2,6.3
Cn1cccc1/C=N/NC(=O)c1ccn[nH]1,18.4,103.4,116.5,1.14,-18.3,-0.3
Cc1cc2cc3c(cc2nc1SCc1ccccn1)OCCO3,37.3,102.5,94.1,1.36,6.6,-4.2
Cc1nn(C)cc1C(C(=O)NC1CCCCC1)N(Cc1ccccc1Cl)C(=O)c1cnccn1 (stereo not given),5.2,98.4,100.5,1.43,-2.2,6.3
COC(CN1C(=O)C(=O)/C(=C(/O)c2ccccc2)C1c1ccccn1)OC (stereo not given),19.6,106.8,100.4,1.27,-2.1,-3.2
O=C(Nc1cccc(Br)c1)c1cc2ccccc2o1,158.4*,110.4,141.8*,5.71*,-45.5,-9.1
COC(=O)/C(=C/c1c[nH]c2ccccc12)NC(C)=O,13.4,99.7,91.3,1.19,9.9,4.2
Cc1cccc(Nc2ncnc3nc[nH]c23)c1,14.2,105.0,109.4,1.72,-10.5,-0.7
CC(C)(C)OC(=O)N/N=C/c1cccc([N+](=O)[O-])c1,94.8,104.5,130.0*,3.88*,-34.1,-3.4
Cc1ccc(CNc2ccc3c(c2)ncn3C)cc1,106.7,112.0,139.1*,3.27,-42.5,-9.2
SMILES,APP 5'UTR act,STAT3 act,STAT1 activator,NF-kB expr up,STAT1 inh,STAT3 blocker
COc1cc(/C=N/Nc2ccccn2)ccc1OCC(C)C,91.1,108.8,148.1*,1.49,-55.0,-0.8
O=C(NC(=S)N1CCCc2ccccc21)c1ccco1,28.9,135.3*,114.9,0.69,-15.8,-44.6
O=C(O)C1CC=CCC1C(=O)NNc1ccccc1 (stereo not given),-0.3,94.3,89.2,1.45,11.4,9.2
Cc1cc(S(=O)(=O)N2CCOCC2)ccc1F,13.6,99.0,95.0,4.44*,5.4,0.8
Cc1ccccc1Nc1ncnc2c1cnn2-c1ccccc1,23.1,105.6,129.6*,2.56,-30.6,-6.7
O=C1/C(=C/c2ccc(N3CCCC3)cc2)NC(=S)N1C1CC1,34.7,90.6,115.7,0.89,-17.1,10.0
